High-throughput results as filed in PubChem.
Hits are enriched below; roughly 5.8% of the tested compounds scored in any of these assays.
Pf Dd2 inh: inhibitors of Plasmodium falciparum Dd2 growth; 2.3% of 94,000 active; P. falciparum Dd2 growth, SYBR Green, 72 h; hits give low values; activity change, % at 10 µM; AID 1159554; in the data active means activity change below about -80%; inconclusive means no clear call, values can overlap the other calls
GASC1 inh: blocks human GASC-1 (KDM4C) demethylase activity. Q9H3R0. inhibition, % at 12.5 µM. AID 720574. 0.15% of 96,000 active. GST-KDM4C 2-372, H3K9me3 peptide, LANCE TR-FRET;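 active means mean replicate inhibition above about 25%, with at least 55% of replicates also reaching it, limit read from the data, passing the limit was not always enough; inconclusive means only one of those two conditions met; inactive means neither condition met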
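reagent = H3K9me3 peptide substrate, Fe(II), 2-oxoglutarate | system = GST-tagged GASC-1 (JMJD2C) catalytic fragment, aa 2-372 | amount = enzyme final amount 10 nM | read-out = Fall in 671/618 emission ratio as inhibition | medium = HEPES buffer, pH 7.5, plus ascorbate | schedule = 30 min reaction, 60 min detection, RT | measured by = LANCE TR-FRET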
T cruzi growth: inhibitors of T. cruzi proliferation. T. cruzi beta-gal in NIH3T3, GalScreen luminescence, 90 h. inhibition, % at 8.34 µM. 5.9% of 77,000 active. AID 624255;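 active means mean inhibition above about 93%, with at least 55% of replicates each passing it, limit read from the data, passing the limit was not always enough; inconclusive means only one of those two conditions holds; inactive means neither condition holds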
IDH1 R132H inh: blocks human IDH1 R132H reductase activity; O75874; diaphorase/resazurin fluorescence, 60 min; inhibition, % at 10 µM; 0.18% of 70,000 active; AID 624101; in the data active means inhibition above about 34%; inconclusive means no clear call, values can overlap the other calls; inactive means below about 11%;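 further: 0% = DMSO and 100% = no enzyme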
Target sequence (O75874 whole entry R132H): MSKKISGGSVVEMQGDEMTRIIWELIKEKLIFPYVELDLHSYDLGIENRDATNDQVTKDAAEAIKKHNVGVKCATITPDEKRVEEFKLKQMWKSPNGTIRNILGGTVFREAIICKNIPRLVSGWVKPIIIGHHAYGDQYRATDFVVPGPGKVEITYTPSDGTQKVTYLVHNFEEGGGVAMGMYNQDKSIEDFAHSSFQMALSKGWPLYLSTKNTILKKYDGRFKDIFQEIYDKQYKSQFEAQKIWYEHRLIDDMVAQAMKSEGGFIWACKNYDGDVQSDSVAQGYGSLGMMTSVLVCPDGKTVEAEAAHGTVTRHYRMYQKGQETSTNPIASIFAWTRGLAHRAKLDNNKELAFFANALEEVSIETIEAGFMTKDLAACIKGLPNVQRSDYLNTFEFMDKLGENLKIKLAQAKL
The depositor's hits bear a star.

Screening COc1ccc(CN(C)C[C@@H]2OCCCC[C@H](C)Oc3ccc(NS(=O)(=O)c4ccc(C)cc4)cc3C(=O)N([C@H](C)CO)C[C@@H]2C)cc1 returned Pf Dd2 inh -55 and GASC1 inh 1.
C[C@@H]1CN([C@H](C)CO)C(=O)c2cccc(NC(=O)Nc3ccccc3)c2O[C@H]1CN(C)Cc1ccc(C(F)(F)F)cc1 was read as Pf Dd2 inh -35, GASC1 inh 1, T cruzi growth 63 and IDH1 R132H inh 4.
`COc1ccc2c3c(n(C)c2c1)[C@@H](CO)N(CC1CCCCC1)CC31CCN(Cc2nccs2)CC1` gave Pf Dd2 inh -90* and GASC1 inh 1.
COCC(=O)Nc1ccc2c(c1)[C@@H]1C[C@H](CC(=O)NC3CCCCC3)O[C@H](CO)[C@@H]1O2 was read as Pf Dd2 inh -5, GASC1 inh 4, T cruzi growth 31 and IDH1 R132H inh 0.
Screening COc1ccccc1-c1ccccc1[C@@H]1[C@@H](C#N)N(C(=O)C2CC2)[C@@H]1CO returned Pf Dd2 inh -98* and GASC1 inh 0.
`CCC(=O)N1[C@H](CO)[C@H](c2ccc(-c3ccccc3OC)cc2)[C@@H]1CNC(C)=O` gave Pf Dd2 inh 16 and GASC1 inh 0.
`COc1ccc(NC(=O)N(C)C[C@@H]2OCc3ccccc3-c3c(n(C)c4ccccc34)C(=O)N([C@@H](C)CO)C[C@@H]2C)c(OC)c1` gave Pf Dd2 inh -83*, GASC1 inh -1, T cruzi growth 53 and IDH1 R132H inh -1.
For COc1ccc2c3c([nH]c2c1)[C@H](CO)N(CC1CC1)CC31CN(C(=O)c2ccccc2)C1 the results were Pf Dd2 inh -83* and GASC1 inh 0.
`OC[C@@H]1Nc2ccc(C#Cc3cccc(F)c3)cc2[C@H]2NCC[C@@H]12` gave Pf Dd2 inh -88* and GASC1 inh -1.
For C[C@H](CO)N1C[C@H](C)[C@@H](CN(C)Cc2ccc(C(=O)Nc3ccccc3N)cc2)Oc2ccc(NC(=O)Nc3ccc4c(c3)OCO4)cc2CC1=O the results were Pf Dd2 inh -83*, GASC1 inh -1, T cruzi growth 39 and IDH1 R132H inh 0.
C[C@@H]1CN([C@@H](C)CO)C(=O)c2cc(NC(=O)C3CCCCC3)ccc2O[C@@H](C)CCCCO[C@@H]1CN(C)C(=O)Nc1cccc2ccccc12 was read as Pf Dd2 inh -89*, GASC1 inh -3 and T cruzi growth 55.
For C[C@H]1CCCCO[C@H](CN(C)Cc2ccc(C(F)(F)F)cc2)[C@@H](C)CN([C@@H](C)CO)C(=O)c2cc(NC(=O)Nc3ccc(F)cc3)ccc2O1 the results were Pf Dd2 inh -2, GASC1 inh -1 and T cruzi growth 91.
For Cc1ccc(S(=O)(=O)Nc2ccc3c(c2)C(=O)N([C@H](C)CO)C[C@@H](C)[C@H](CN(C)C(=O)NC2CCCCC2)OCCCC[C@H](C)O3)cc1 the results were Pf Dd2 inh -38, GASC1 inh 0, T cruzi growth 79 and IDH1 R132H inh -1.
`O=C(CN1CCOCC1)N1CCCCN2[C@H](C1)[C@@H](c1ccc(C#Cc3ccccc3F)cc1)[C@@H]2CO` gave Pf Dd2 inh -10, GASC1 inh -1 and T cruzi growth 84.
For O=C(Cc1ccccc1)N1CC(=O)N2[C@H](CO)[C@H](c3ccc(C#Cc4ccccc4)cc3)[C@H]2C1 the results were Pf Dd2 inh -84* and GASC1 inh 0.
C[C@@H]1CN([C@H](C)CO)C(=O)c2cc(NC(=O)CCC(F)(F)F)ccc2O[C@H]1CN(C)C(=O)NC1CCCCC1 was read as Pf Dd2 inh -87*, GASC1 inh -1, T cruzi growth 24 and IDH1 R132H inh 1.
For CN(C)C(=O)[C@@H]1[C@@H](CO)[C@@H]2Cn3c(ccc(C4=CCCC4)c3=O)[C@H]1N2C(=O)Nc1ccccc1 the results were GASC1 inh 1 and T cruzi growth 52.
`COc1ccc(S(=O)(=O)N(C)C[C@@H]2Oc3c(NC(=O)c4ccc(-c5nccs5)cc4)cccc3C(=O)N([C@H](C)CO)C[C@@H]2C)cc1` gave Pf Dd2 inh -8, GASC1 inh -3, T cruzi growth 94 and IDH1 R132H inh 1.
For C[C@@H]1CN([C@H](C)CO)C(=O)c2cccc(NC(=O)c3nc4ccccc4s3)c2O[C@H]1CN(C)C(=O)NC1CCCCC1 the results were Pf Dd2 inh -89*, GASC1 inh 0 and T cruzi growth -60.
`CO[C@H]1CN(C)C(=O)c2cc(NC(=O)c3ccccc3F)ccc2OC[C@H](C)N(C(=O)c2ccccc2F)C[C@@H]1C` gave Pf Dd2 inh -9, GASC1 inh 0, T cruzi growth 13 and IDH1 R132H inh 0.
`O=S(=O)(c1ccccc1)N1CCCCN2[C@H](CO)[C@@H](c3ccc(C#Cc4ccccc4)cc3)[C@@H]2C1` gave Pf Dd2 inh 19 and T cruzi growth 83.
Screening C[C@H](CO)N1C[C@H](C)[C@@H](CN(C)S(=O)(=O)c2ccccc2)Oc2ccc(NC(=O)Cc3cn(C)c4ccccc34)cc2C1=O returned Pf Dd2 inh -87*, T cruzi growth 29 and IDH1 R132H inh -21.
For O=C(Nc1cc(F)ccc1F)N[C@@H]1CC[C@@H](CCn2cc(C3CCCC3)nn2)O[C@H]1CO the results were Pf Dd2 inh -25 and GASC1 inh -2.
CCCC#Cc1cnc2c(c1)C(=O)N([C@H](C)CO)C[C@@H](C)[C@H](CN(C)C(=O)Nc1cc(F)ccc1F)O2 was read as Pf Dd2 inh -81*, GASC1 inh 8, T cruzi growth 54 and IDH1 R132H inh 0.
`O=C(CN1CCOCC1)N[C@H]1CC[C@H](CCNC(=O)C2CCC2)O[C@H]1CO` gave Pf Dd2 inh -22, GASC1 inh 85*, T cruzi growth 58 and IDH1 R132H inh 73*.
`C[C@@H]1CN([C@@H](C)CO)C(=O)c2cc(NC(=O)Nc3ccccc3)ccc2O[C@@H](C)CCCCO[C@@H]1CN(C)Cc1ccc(C(F)(F)F)cc1` gave Pf Dd2 inh -82*, GASC1 inh 1, T cruzi growth 83 and IDH1 R132H inh 0.
Screening CC(C)NC(=O)N1CC2(C1)[C@H](c1ccccc1)[C@@H](CO)N2Cc1cccnc1 returned Pf Dd2 inh 9 and GASC1 inh 1.
Screening C[C@@H]1CN([C@H](C)CO)S(=O)(=O)c2ccc(/C=C/c3ccccc3)cc2O[C@H]1CN(C)Cc1cccnc1 returned Pf Dd2 inh -86* and GASC1 inh 6.
